Activity calls are given as the source filed them. The calls are words filed in the database; no cut-off is given here.
Tested on: MSTO-211H
Experiment: Cytotoxicity against human MSTO-211H cells after 48 hrs by sulforhodamine B assay
Format: functional, cell-based
Settings: not given
Method in brief: (§1)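 Cells grown in RPMI 1640 with 10% FCS, 2 mM glutamine and penicillin/streptomycin, at 37 °C in 5% CO2 under normoxia. Compounds (10 mM DMSO stocks) are added on day 1 after plating at 1–100 µM, in triplicate, for 48 h. DMSO 0.25% v/v serves as control. Cells are TCA-fixed, stained with SRB and read at 492 nm. Growth is calculated relative to T0 and control. IC50 reported as mean ± SD from at least two experiments.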

Compound | IC50
O=C(O)c1cc2c(C(F)(F)F)cc(-c3ccccc3)cc2n1O | 10.6 µM
O=C(O)c1cc2cc(-c3ccccc3)ccc2n1O | 2.5 µM
O=C(O)c1cc2ccc(-c3ccccc3)cc2n1O | 2.4 µM

Tested on: NCI-H28
Experiment: Cytotoxicity against human NCI-H28 cells after 48 hrs by sulforhodamine B assay
Format: functional, cell-based
Settings: NCI-H28, 48 h
Method in brief: as §1

Compound | IC50
O=C(O)c1cc2c(C(F)(F)F)cc(-c3ccccc3)cc2n1O | 11.4 µM
O=C(O)c1cc2cc(-c3ccccc3)ccc2n1O | 5.8 µM
O=C(O)c1cc2ccc(-c3ccccc3)cc2n1O | 7.8 µM

Biological target: T1, L-lactate dehydrogenase A chain (Homo sapiens, UniProt P00338)
Experiment: Inhibition of human LDH-A using pyruvate as substrate and NADH as cofactor at 125 uM after 5 mins by calorimetric assay relative to control
Settings: not given

Compound | inhibition
O=C(O)c1cc2c(C(F)(F)F)cc(-c3ccccc3)cc2n1O | 87%
COn1c(C(=O)O)cc2ccc(-c3ccccc3)cc21 | inactive
O=C(O)c1cc2cc(-c3ccccc3)ccc2n1O | 99%
O=C(O)c1cc2ccc(-c3ccccc3)cc2n1O | 84%
O=C(O)c1cc2cc(-c3ccccc3)ccc2[nH]1 | Active
O=C(O)c1cc2c(Br)cccc2n1O | 32%
O=C(O)c1cc2ccc(-c3nn[nH]n3)cc2n1O | 11%
COC(=O)c1cc2ccc(-c3ccccc3)cc2n1O | 4%

Biological target: L-lactate dehydrogenase B chain (Homo sapiens) (UniProt P07195)
Sequence (P07195 2-334 limits assumed): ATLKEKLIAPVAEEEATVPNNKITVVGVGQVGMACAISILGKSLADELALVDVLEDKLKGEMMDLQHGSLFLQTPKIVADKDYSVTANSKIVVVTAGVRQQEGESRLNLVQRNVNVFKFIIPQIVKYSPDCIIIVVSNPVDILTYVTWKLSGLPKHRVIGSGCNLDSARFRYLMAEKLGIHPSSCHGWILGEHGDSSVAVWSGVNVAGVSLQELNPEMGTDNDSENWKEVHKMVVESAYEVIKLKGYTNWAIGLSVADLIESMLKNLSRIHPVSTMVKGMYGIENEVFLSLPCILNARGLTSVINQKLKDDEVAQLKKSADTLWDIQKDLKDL
Experiment: Inhibition of human LDH-B using pyruvate as substrate and NADH as cofactor at 125 uM after 5 mins by calorimetric assay relative to control
Settings: not given
Method in brief: (§2)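 Purified human LDH1 (LDH-B4), run as for LDH-A but only under pyruvate saturation (2 mM sodium pyruvate) with 25 µM NADH. Test compound at 125 µM, 37 °C, phosphate buffer. Activity is the A340 decrease from NADH consumption, read every 30 s for 5 min. Percent inhibition is relative to control, as mean ± SD of two or more independent experiments. Detection limit is 3%.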

Compound | inhibition
O=C(O)c1cc2c(C(F)(F)F)cc(-c3ccccc3)cc2n1O | 11%
COn1c(C(=O)O)cc2ccc(-c3ccccc3)cc21 | inactive
O=C(O)c1cc2cc(-c3ccccc3)ccc2[nH]1 | Active
COC(=O)c1cc2ccc(-c3ccccc3)cc2n1O | 8%

Biological target: L-lactate dehydrogenase B chain (Homo sapiens) (UniProt P07195)
Experiment: Inhibition of human LDH-B using saturating concentration of pyruvate and NADH as cofactor after 5 mins by calorimetric assay relative to control
Settings: not given
Method in brief: as §2

Compound | inhibition
O=C(O)c1cc2c(C(F)(F)F)cc(-c3ccccc3)cc2n1O | 11%
O=C(O)c1cc2cc(-c3ccccc3)ccc2n1O | < 3%
O=C(O)c1cc2ccc(-c3ccccc3)cc2n1O | < 3%

Biological target: T1, L-lactate dehydrogenase A chain
Experiment: Competitive inhibition of human LDH-A using NADH as substrate after 5 mins by calorimetric assay relative to control
Settings: not given
Method in brief: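 Ki values from Lineweaver-Burk double-reciprocal plots. Enzyme is purified human LDH5 (LDH-A4), 0.005 units, in 100 mM sodium phosphate pH 7.4 at 37 °C. Pyruvate is held saturating at 2 mM while NADH is varied from 12.5 to 150 µM. Inhibitor is at 25–100 µM. NADH oxidation is read as A340 every 30 s for 5 min, in triplicate.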

Compound | Ki
O=C(O)c1cc2c(C(F)(F)F)cc(-c3ccccc3)cc2n1O | 8.9 µM
O=C(O)c1cc2cc(-c3ccccc3)ccc2n1O | 10.4 µM
O=C(O)c1cc2ccc(-c3ccccc3)cc2n1O | 19.8 µM

Biological target: T1, L-lactate dehydrogenase A chain
Experiment: Competitive inhibition of human LDH-A using pyruvate as substrate after 5 mins by calorimetric assay relative to control
Settings: not given
Method in brief: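 Ki values from Lineweaver-Burk double-reciprocal plots. Enzyme is purified human LDH5 (LDH-A4), 0.005 units, in 100 mM sodium phosphate pH 7.4 at 37 °C. NADH is held saturating at 200 µM while sodium pyruvate is varied from 25 µM to 1 mM. Inhibitor is at 25–100 µM. A340 decrease is read every 30 s for 5 min, in triplicate.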

Compound | Ki
O=C(O)c1cc2c(C(F)(F)F)cc(-c3ccccc3)cc2n1O | 4.7 µM
O=C(O)c1cc2cc(-c3ccccc3)ccc2n1O | 15.7 µM
O=C(O)c1cc2ccc(-c3ccccc3)cc2n1O | 35.4 µM

Tested on: HeLa
Experiment: Reduction in lactate production in perfused human HeLa cells assessed as lactate to glucose ratio at 500 uM after 12 hrs by NMR spectroscopy using D-[1,6-13C2]glucose as substrate relative to control
Format: functional
Settings: not given
Method in brief: (§3)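 HeLa cells are grown in RPMI-1640 with 10% FBS to 80% confluency, then washed for 15 min in glucose-free DMEM. Medium is replaced with DMEM containing 10 mM D-[1,6-13C2]glucose. Compound is added from 100× DMSO stocks (1% DMSO final), with vehicle controls, at 37 °C under normoxia. Medium is sampled at 6 and 12 h. 13C NMR gives the lactate-C3 (20.28 ppm) to glucose-C6 (60.95 ppm) peak-area ratio.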

Compound | Ratio
O=C(O)c1cc2c(C(F)(F)F)cc(-c3ccccc3)cc2n1O | < 0.01
O=C(O)c1cc2ccc(-c3ccccc3)cc2n1O | 0.12

Tested on: HeLa
Experiment: Reduction in lactate production in perfused human HeLa cells at 400 uM after 12 hrs by NMR spectroscopy using D-[1,6-13C2]glucose as substrate
Format: functional
Set-up: scale not given: the % may be the effect or the level left
Settings: not given
Method in brief: as §3

Compound | Activity
O=C(O)c1cc2c(C(F)(F)F)cc(-c3ccccc3)cc2n1O | 20%

Tested on: HeLa
Experiment: Reduction in lactate production in perfused human HeLa cells at < 400 uM after 12 hrs by NMR spectroscopy using D-[1,6-13C2]glucose as substrate
Format: functional, cell-based
Settings: not given
Method in brief: as §3

Compound | Activity
O=C(O)c1cc2c(C(F)(F)F)cc(-c3ccccc3)cc2n1O | inactive

Tested on: not listed separately
Experiment: Cytotoxicity against human ADDP cells after 48 hrs by sulforhodamine B assay
Format: functional, cell-based
Settings: not given
Method in brief: as §1

Compound | IC50
O=C(O)c1cc2c(C(F)(F)F)cc(-c3ccccc3)cc2n1O | 17 µM
O=C(O)c1cc2cc(-c3ccccc3)ccc2n1O | 14.6 µM
O=C(O)c1cc2ccc(-c3ccccc3)cc2n1O | 16.3 µM

Tested on: A2780
Experiment: Cytotoxicity against human A2780 cells after 48 hrs by sulforhodamine B assay
Format: functional, cell-based
Settings: A2780, 48 h
Method in brief: as §1

Compound | IC50
O=C(O)c1cc2c(C(F)(F)F)cc(-c3ccccc3)cc2n1O | 10.8 µM
O=C(O)c1cc2cc(-c3ccccc3)ccc2n1O | 13.7 µM
O=C(O)c1cc2ccc(-c3ccccc3)cc2n1O | 10.1 µM

Tested on: NCI-H630
Experiment: Cytotoxicity against human NCI-H630 cells after 48 hrs by sulforhodamine B assay
Format: functional, cell-based
Settings: NCI-H630, 48 h
Method in brief: as §1

Compound | IC50
O=C(O)c1cc2c(C(F)(F)F)cc(-c3ccccc3)cc2n1O | 31.5 µM
O=C(O)c1cc2cc(-c3ccccc3)ccc2n1O | 17.7 µM
O=C(O)c1cc2ccc(-c3ccccc3)cc2n1O | 15.1 µM

Tested on: NCI-H2452
Experiment: Cytotoxicity against human NCI-H2452 cells after 48 hrs by sulforhodamine B assay
Format: functional, cell-based
Settings: NCI-H2452, 48 h
Method in brief: as §1

Compound | IC50
O=C(O)c1cc2c(C(F)(F)F)cc(-c3ccccc3)cc2n1O | 90.2 µM
O=C(O)c1cc2cc(-c3ccccc3)ccc2n1O | 45.3 µM
O=C(O)c1cc2ccc(-c3ccccc3)cc2n1O | 21.3 µM

Tested on: NCI-H2052
Experiment: Cytotoxicity against human NCI-H2052 cells after 48 hrs by sulforhodamine B assay
Format: functional, cell-based
Settings: NCI-H2052, 48 h
Method in brief: as §1

Compound | IC50
O=C(O)c1cc2c(C(F)(F)F)cc(-c3ccccc3)cc2n1O | 73.2 µM
O=C(O)c1cc2cc(-c3ccccc3)ccc2n1O | 62.4 µM
O=C(O)c1cc2ccc(-c3ccccc3)cc2n1O | 50.5 µM

Tested on: not listed separately
Experiment: Cytotoxicity against human LPc006 cells after 48 hrs by sulforhodamine B assay
Format: functional, cell-based
Settings: LPc006, 48 h
Method in brief: as §1

Compound | IC50
O=C(O)c1cc2c(C(F)(F)F)cc(-c3ccccc3)cc2n1O | 16.3 µM
O=C(O)c1cc2cc(-c3ccccc3)ccc2n1O | 14.3 µM
O=C(O)c1cc2ccc(-c3ccccc3)cc2n1O | 15.7 µM

Tested on: not listed separately
Experiment: Cytotoxicity against human LPc028 cells after 48 hrs by sulforhodamine B assay
Format: functional, cell-based
Settings: LPc028, 48 h
Method in brief: as §1

Compound | IC50
O=C(O)c1cc2c(C(F)(F)F)cc(-c3ccccc3)cc2n1O | 41.2 µM
O=C(O)c1cc2cc(-c3ccccc3)ccc2n1O | 48.8 µM
O=C(O)c1cc2ccc(-c3ccccc3)cc2n1O | 32.3 µM

Tested on: not listed separately
Experiment: Cytotoxicity against human LPc067 cells after 48 hrs by sulforhodamine B assay
Format: functional, cell-based
Settings: LPc067, 48 h
Method in brief: as §1

Compound | IC50
O=C(O)c1cc2c(C(F)(F)F)cc(-c3ccccc3)cc2n1O | 13.5 µM
O=C(O)c1cc2cc(-c3ccccc3)ccc2n1O | 20.9 µM
O=C(O)c1cc2ccc(-c3ccccc3)cc2n1O | 18.2 µM

Tested on: not listed separately
Experiment: Cytotoxicity against immortalized human HPNE cells expressing human TERT after 48 hrs by sulforhodamine B assay
Format: functional, cell-based
Settings: not given
Method in brief: as §1

Compound | IC50
O=C(O)c1cc2c(C(F)(F)F)cc(-c3ccccc3)cc2n1O | > 100 µM
O=C(O)c1cc2cc(-c3ccccc3)ccc2n1O | > 100 µM
O=C(O)c1cc2ccc(-c3ccccc3)cc2n1O | > 100 µM

Tested on: HS27
Experiment: Cytotoxicity against immortalized human HS27 cells after 48 hrs by sulforhodamine B assay
Format: functional, cell-based
Settings: HS27, 48 h
Method in brief: as §1

Compound | IC50
O=C(O)c1cc2c(C(F)(F)F)cc(-c3ccccc3)cc2n1O | > 100 µM
O=C(O)c1cc2cc(-c3ccccc3)ccc2n1O | > 100 µM
O=C(O)c1cc2ccc(-c3ccccc3)cc2n1O | > 100 µM

Tested on: not listed separately
Experiment: Cytotoxicity against human LPc006 cells grown in hypoxic condition after 48 hrs by sulforhodamine B assay relative to normoxygenated cells
Format: functional, cell-based
Settings: LPc006, 48 h
Method in brief: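 LPC006 primary pancreatic cancer cells are treated with compounds at 1–100 µM for 48 h under hypoxia (1% O2, 5% CO2, 94% N2, 37 °C). Read-out is the SRB assay at 492 nm with growth calculated relative to T0 and control. IC50 is the mean ± SE of three independent experiments and is compared with normoxic cells by Student's t-test.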

Compound | IC50
O=C(O)c1cc2c(C(F)(F)F)cc(-c3ccccc3)cc2n1O | 0.9 µM
O=C(O)c1cc2cc(-c3ccccc3)ccc2n1O | 0.1 µM
O=C(O)c1cc2ccc(-c3ccccc3)cc2n1O | 0.36 µM

Tested on: ADDP
Experiment: Effect on cell cycle distribution in human ADDP cells assessed as DNA content after 24 hrs by flow cytometry
Format: functional, cell-based
Settings: not given
Method in brief: (§4)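 Cells are trypsinized, pelleted and stained with cold propidium iodide buffer for 30 min on ice. DNA content is measured by flow cytometry (10 000 cells/sample) to give G0/G1, S and G2/M fractions and the sub-G1 population. Results are mean ± SE of three experiments, analyzed by t-test or ANOVA.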

Compound | Activity
O=C(O)c1cc2c(C(F)(F)F)cc(-c3ccccc3)cc2n1O | Dose-dependent effect
O=C(O)c1cc2cc(-c3ccccc3)ccc2n1O | Dose-dependent effect
O=C(O)c1cc2ccc(-c3ccccc3)cc2n1O | Dose-dependent effect

Tested on: NCI-H630
Experiment: Effect on cell cycle distribution in human NCI-H630 cells assessed as DNA content after 24 hrs by flow cytometry
Format: functional, cell-based
Settings: not given
Method in brief: as §4

Compound | Activity
O=C(O)c1cc2c(C(F)(F)F)cc(-c3ccccc3)cc2n1O | Dose-dependent effect
O=C(O)c1cc2cc(-c3ccccc3)ccc2n1O | Dose-dependent effect
O=C(O)c1cc2ccc(-c3ccccc3)cc2n1O | Dose-dependent effect

Tested on: ADDP cell line
Experiment: Induction of apoptosis in human ADDP cells assessed as appearance of sub-G1 cell subpopulation at compound IC50 after 24 hrs by flow cytometry
Format: functional, cell-based
Settings: not given
Method in brief: as §4

Compound | Activity
O=C(O)c1cc2c(C(F)(F)F)cc(-c3ccccc3)cc2n1O | Active
O=C(O)c1cc2cc(-c3ccccc3)ccc2n1O | Active
O=C(O)c1cc2ccc(-c3ccccc3)cc2n1O | Active

Tested on: NCI-H630
Experiment: Induction of apoptosis in human NCI-H630 cells assessed as appearance of sub-G1 cell subpopulation at compound IC50 after 24 hrs by flow cytometry
Format: functional, cell-based
Settings: not given
Method in brief: as §4

Compound | Activity
O=C(O)c1cc2c(C(F)(F)F)cc(-c3ccccc3)cc2n1O | Active
O=C(O)c1cc2cc(-c3ccccc3)ccc2n1O | Active
O=C(O)c1cc2ccc(-c3ccccc3)cc2n1O | Active

Source: ChEMBL document CHEMBL1687923, “Discovery of N-hydroxyindole-based inhibitors of human lactate dehydrogenase isoform A (LDH-A) as starvation agents against cancer cells” (J Med Chem, 2011)
